Experimental data taken from ChEMBL document CHEMBL4033702, “Challenges in the development of an M4 PAM preclinical candidate: The discovery, SAR, and in vivo characterization of a series of 3-aminoazetidine-derived amides” (Bioorg Med Chem Lett, 2017).
In brackets after ≈: the same amount, converted by molar mass.

Tests used:
Rattus norvegicus [1] = assay: Reversal of amphetamine-induced hyperlocomotion in Sprague-Dawley rat at 0.1 mg/kg, po pretreated 30 mins post habituation in the chamber followed by amphetamine injection after 30 mins measured after 60 mins; assay type: functional
How it was run: (§1)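 Male Sprague-Dawley rats, n = 6–24 per dose group, were habituated in the chamber for 30 min. The compound or vehicle (10% tween-80 in water, v/v) was then given orally. Amphetamine 0.75 mg/kg was injected subcutaneously 30 min later. Total ambulations over t = 60–120 min gave % reversal of AHL, reported as mean ± SEM.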

[2] = target: T1, Muscarinic acetylcholine receptor M4 (Homo sapiens) (UniProt P08173); assay: Positive allosteric modulation of human M4 receptor expressed in CHO cells co-expressing Gqi5 assessed as increase in acetylcholine-induced calcium mobilization relative to acetylcholine; assay type: functional, cell-based
T1 sequence (whole entry): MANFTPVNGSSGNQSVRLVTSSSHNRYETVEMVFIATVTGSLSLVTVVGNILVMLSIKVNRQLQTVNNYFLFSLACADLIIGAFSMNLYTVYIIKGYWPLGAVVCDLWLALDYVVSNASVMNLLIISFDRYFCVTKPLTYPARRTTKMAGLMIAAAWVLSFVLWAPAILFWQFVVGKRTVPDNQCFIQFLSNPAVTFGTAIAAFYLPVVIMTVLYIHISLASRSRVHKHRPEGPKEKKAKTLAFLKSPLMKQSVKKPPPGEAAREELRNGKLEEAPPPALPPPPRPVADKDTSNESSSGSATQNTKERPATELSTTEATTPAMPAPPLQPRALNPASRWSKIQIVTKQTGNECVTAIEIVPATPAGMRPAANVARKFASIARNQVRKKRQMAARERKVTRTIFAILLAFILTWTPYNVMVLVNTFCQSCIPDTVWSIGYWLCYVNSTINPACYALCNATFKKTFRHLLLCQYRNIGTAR
How it was run: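 Calcium mobilization in CHO cells stably co-expressing hM4 and Gqi5, tested in the presence of a fixed EC20 concentration of acetylcholine. Values are means of three independent experiments, each run in triplicate.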

Canis familiaris [3] = assay: Oral bioavailability in Mongrel dog at 2 to 3 mg/kg; assay type: ADME, organism-based, Canis lupus familiaris; settings: in vivo
How it was run: (§2)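 IV and PO pharmacokinetics in female mongrel dogs, n = 1–2. The oral dose was a 2–3 mg/kg solution. Vss and oral bioavailability were determined.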

Rattus norvegicus [4] = assay: Reversal of amphetamine-induced hyperlocomotion in Sprague-Dawley rat at 0.03 mg/kg, po pretreated 30 mins post habituation in the chamber followed by amphetamine injection after 30 mins measured after 60 mins; assay type: functional; how it was run: as §1
[5] = Kinetic solubility of the compound in FaSSIF at pH 6.5 measured after 1 hr; assay type: physicochemical; settings: read-out: Kinetic_solubility
Macaca fascicularis = species: Macaca fascicularis; assay: Activity at cynomolgus monkey M4 receptor assessed as acetylcholine-induced calcium mobilization
[6] = target: T1, Muscarinic acetylcholine receptor M4 (Homo sapiens); assay: Activity at human M4 receptor assessed as acetylcholine-induced calcium mobilization; assay type: functional
Rattus norvegicus [7] = assay: Reversal of amphetamine-induced hyperlocomotion in Sprague-Dawley rat at 0.3 mg/kg, po pretreated 30 mins post habituation in the chamber followed by amphetamine injection after 30 mins measured after 60 mins; assay type: functional; how it was run: as §1
[8] = target: T2, Muscarinic acetylcholine receptor M4 (Rattus norvegicus) (UniProt P08485); assay: Activity at rat M4 receptor assessed as acetylcholine-induced calcium mobilization; assay type: functional
T2 sequence (whole entry): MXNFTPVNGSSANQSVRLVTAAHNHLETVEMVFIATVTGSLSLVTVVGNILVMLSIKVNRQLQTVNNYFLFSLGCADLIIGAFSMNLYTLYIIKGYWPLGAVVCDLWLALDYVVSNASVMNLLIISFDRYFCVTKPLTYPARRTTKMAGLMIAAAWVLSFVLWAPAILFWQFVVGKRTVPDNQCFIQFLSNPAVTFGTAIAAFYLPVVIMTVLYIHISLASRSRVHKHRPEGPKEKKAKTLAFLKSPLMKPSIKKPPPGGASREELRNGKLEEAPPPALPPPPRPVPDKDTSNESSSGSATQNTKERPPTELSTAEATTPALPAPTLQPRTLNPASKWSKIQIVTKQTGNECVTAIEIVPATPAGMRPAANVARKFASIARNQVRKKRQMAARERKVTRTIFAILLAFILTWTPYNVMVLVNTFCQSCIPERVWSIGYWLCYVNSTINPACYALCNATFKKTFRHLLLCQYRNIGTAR
How it was run: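 Ca2+ mobilization read-out. Acetylcholine concentration-response curves were run in the presence of the PAM to measure the fold-shift. An operational model was fitted to derive the PAM's affinity (KB) and cooperativity (αβ).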

Canis familiaris [9] = assay: Volume of distribution at steady state in iv or po dosed Mongrel dog; assay type: ADME, organism-based, Canis lupus familiaris; settings: in vivo; how it was run: as §2
Cytochrome P450 3A4 [10] = target: T3, Cytochrome P450 3A4 (Homo sapiens, UniProt P08684); assay: Time-dependent inhibition of CYP3A4 (unknown origin); assay type: ADME
T3 sequence (P08684 whole entry): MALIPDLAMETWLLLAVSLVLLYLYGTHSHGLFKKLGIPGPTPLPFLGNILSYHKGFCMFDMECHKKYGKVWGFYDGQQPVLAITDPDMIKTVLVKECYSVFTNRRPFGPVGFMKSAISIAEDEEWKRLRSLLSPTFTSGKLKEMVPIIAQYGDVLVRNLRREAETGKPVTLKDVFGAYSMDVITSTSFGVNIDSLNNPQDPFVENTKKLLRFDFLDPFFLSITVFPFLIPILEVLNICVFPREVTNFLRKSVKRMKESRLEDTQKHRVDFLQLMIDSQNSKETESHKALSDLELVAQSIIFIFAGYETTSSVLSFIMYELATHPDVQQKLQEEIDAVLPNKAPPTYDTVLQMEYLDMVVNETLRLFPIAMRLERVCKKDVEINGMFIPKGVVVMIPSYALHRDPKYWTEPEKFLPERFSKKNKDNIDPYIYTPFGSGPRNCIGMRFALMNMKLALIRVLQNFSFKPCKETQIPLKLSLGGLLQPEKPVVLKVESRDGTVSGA

Rattus norvegicus [11] = assay: Reversal of amphetamine-induced hyperlocomotion in Sprague-Dawley rat at 1 mg/kg, po pretreated 30 mins post habituation in the chamber followed by amphetamine injection after 30 mins measured after 60 mins; assay type: functional; how it was run: as §1
Rattus norvegicus [12] = assay: Reversal of amphetamine-induced hyperlocomotion in Sprague-Dawley rat assessed as plasma concentration required for the effect at 3 mg/kg, po pretreated 30 mins post habituation in the chamber followed by amphetamine injection after 30 mins measured at 1.5 hrs post dose; assay type: functional, organism-based
How it was run: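 Rat AHL study: oral dosing 30 min after chamber habituation, then amphetamine 0.75 mg/kg s.c. 30 min later. Terminal plasma concentrations in the study animals were measured 1.5 hr after compound administration. From these, an in vivo plasma EC50 was derived, both total and unbound.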

[13] = Clearance in Sprague-Dawley rat; assay type: ADME; settings: in vivo
How it was run: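 IV and PO pharmacokinetics in male Sprague-Dawley rats, n = 1–3. The oral dose was a 2–3 mg/kg solution. Plasma clearance, Vss and oral bioavailability were determined.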

Cytochrome P450 2D6 [14] = target: T4, Cytochrome P450 2D6 (Homo sapiens, UniProt P10635); assay: Time-dependent inhibition of CYP2D6 (unknown origin); assay type: ADME
T4 sequence (P10635 whole entry): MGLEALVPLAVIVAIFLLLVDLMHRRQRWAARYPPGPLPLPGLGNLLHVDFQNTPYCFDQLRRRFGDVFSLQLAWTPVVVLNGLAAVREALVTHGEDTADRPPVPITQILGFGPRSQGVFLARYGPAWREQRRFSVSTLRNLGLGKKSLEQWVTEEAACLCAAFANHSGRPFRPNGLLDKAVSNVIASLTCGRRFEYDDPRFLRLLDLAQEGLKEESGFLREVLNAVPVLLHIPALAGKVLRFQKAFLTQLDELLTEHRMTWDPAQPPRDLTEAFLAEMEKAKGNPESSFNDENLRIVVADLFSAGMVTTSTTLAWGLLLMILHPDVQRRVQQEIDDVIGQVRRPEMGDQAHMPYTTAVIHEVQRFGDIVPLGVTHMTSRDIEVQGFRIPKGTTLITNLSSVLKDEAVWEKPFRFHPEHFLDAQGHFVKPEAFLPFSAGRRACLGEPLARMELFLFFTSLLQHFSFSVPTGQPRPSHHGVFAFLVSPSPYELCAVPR

Brain [15] = assay: Drug level in Sprague-Dawley rat brain at 3 mg/kg, po; assay type: ADME, organism-based; settings: in vivo, read-out: Drug uptake
Cytochrome P450 2D6 [16] = target: T4, Cytochrome P450 2D6; assay: Inhibition of CYP2D6 (unknown origin); assay type: ADME
Cytochrome P450 2C19 = Cytochrome P450 2C19 (Homo sapiens, UniProt P33261); assay: Time-dependent inhibition of CYP2C19 (unknown origin); assay type: ADME
Cytochrome P450 2C19, sequence (P33261 whole entry): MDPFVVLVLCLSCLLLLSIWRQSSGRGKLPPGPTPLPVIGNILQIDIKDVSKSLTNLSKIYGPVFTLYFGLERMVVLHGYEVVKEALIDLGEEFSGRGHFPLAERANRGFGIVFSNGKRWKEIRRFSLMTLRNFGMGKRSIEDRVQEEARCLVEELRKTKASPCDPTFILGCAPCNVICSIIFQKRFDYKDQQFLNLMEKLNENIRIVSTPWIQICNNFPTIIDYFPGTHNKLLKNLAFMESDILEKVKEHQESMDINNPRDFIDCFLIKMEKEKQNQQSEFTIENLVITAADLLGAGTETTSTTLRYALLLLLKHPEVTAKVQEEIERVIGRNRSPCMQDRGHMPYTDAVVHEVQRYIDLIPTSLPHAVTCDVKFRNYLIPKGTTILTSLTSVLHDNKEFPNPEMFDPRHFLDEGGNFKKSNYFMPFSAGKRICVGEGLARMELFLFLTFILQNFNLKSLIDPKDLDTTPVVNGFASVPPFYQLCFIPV

Cytochrome P450 2C9 = Cytochrome P450 2C9 (Homo sapiens, UniProt P11712); assay: Time-dependent inhibition of CYP2C9 (unknown origin); assay type: ADME
Cytochrome P450 2C9, sequence (P11712 whole entry): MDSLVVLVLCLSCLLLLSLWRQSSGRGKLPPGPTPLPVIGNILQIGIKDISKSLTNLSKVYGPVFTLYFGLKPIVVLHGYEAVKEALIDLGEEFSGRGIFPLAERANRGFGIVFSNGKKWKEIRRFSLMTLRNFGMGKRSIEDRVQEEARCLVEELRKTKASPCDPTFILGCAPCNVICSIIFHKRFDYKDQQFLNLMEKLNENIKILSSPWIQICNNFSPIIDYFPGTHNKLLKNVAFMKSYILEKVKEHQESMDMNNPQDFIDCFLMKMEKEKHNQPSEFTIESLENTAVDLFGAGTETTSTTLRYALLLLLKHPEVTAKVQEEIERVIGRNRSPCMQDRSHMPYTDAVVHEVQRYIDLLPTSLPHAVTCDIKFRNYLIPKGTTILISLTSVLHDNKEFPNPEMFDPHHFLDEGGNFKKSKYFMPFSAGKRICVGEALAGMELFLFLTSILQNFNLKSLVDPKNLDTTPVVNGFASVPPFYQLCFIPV

Cytochrome P450 3A4 [17] = target: T3, Cytochrome P450 3A4; assay: Inhibition of CYP3A4 (unknown origin); assay type: ADME
Rattus norvegicus [18] = assay: Reversal of amphetamine-induced hyperlocomotion in Sprague-Dawley rat at 3 mg/kg, po pretreated 30 mins post habituation in the chamber followed by amphetamine injection after 30 mins measured after 60 mins; assay type: functional; how it was run: as §1
Brain [19] = assay: Drug level in Sprague-Dawley rat brain at 0.1 mg/kg, po; assay type: ADME, organism-based; settings: in vivo, read-out: Drug uptake
[20] = target: T5, Muscarinic acetylcholine receptor M4 (Homo sapiens, UniProt P08173); assay: Positive allosteric modulation of human M4 receptor expressed in CHO cells co-expressing Gqi5 assessed as increase in acetylcholine-induced calcium mobilization
T5 sequence (P08173 whole entry): T1 sequence (whole entry)

[21] = Oral bioavailability in Mongrel dog at 2 mg/kg administered as suspension; assay type: ADME, organism-based, Canis lupus familiaris; settings: in vivo
How it was run: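 Female mongrel dogs were dosed orally with a 2 mg/kg suspension in a low-excipient vehicle, and oral bioavailability was determined.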

Question: Which Activity (Rattus norvegicus [1]) does the source give for `Cc1nnc2sc(C(=O)NC3CN(c4cccc(F)c4F)C3)c(N)c2c1C` here?
Answer: 24%

Question: What about the %max [2] of the same compound?
Answer: 88%

Question: And the F (Canis familiaris [3])?
Answer: 20%

Question: What about the Activity (Rattus norvegicus [4]) of the same compound?
Answer: 18%

Question: And the solubility kinetic at 1 h [5]?
Answer: 15 µg/mL (≈ 38.5 µM)

Question: What about the Kb (Macaca fascicularis) of the same compound?
Answer: 890 nM

Question: What about the Kb [6] of the same compound?
Answer: 2000 nM

Question: And the Activity (Rattus norvegicus [7])?
Answer: 43%

Question: And the Kb [8]?
Answer: 120 nM

Question: And the Vdss (Canis familiaris [9])?
Answer: 1.6 L/kg

Question: And the TDI (Cytochrome P450 3A4 [10])?
Answer: Not Active

Question: What about the Activity (Rattus norvegicus [11]) of the same compound?
Answer: 64%

Question: What about the fEC50 (Rattus norvegicus [12]) of the same compound?
Answer: 0.66 nM

Question: What about the EC50 (Rattus norvegicus [12]; Rattus norvegicus, Sprague-Dawley) of the same compound?
Answer: 74 nM

Question: And the clearance [13]?
Answer: 16 mL/min/kg

Question: And the TDI (Cytochrome P450 2D6 [14])?
Answer: Not Active

Question: And the concentration (Brain [15])?
Answer: 510 nM

Question: And the IC50 (Cytochrome P450 2D6 [16])?
Answer: 14000 nM

Question: And the TDI (Cytochrome P450 2C19)?
Answer: Not Active

Question: What about the TDI (Cytochrome P450 2C9) of the same compound?
Answer: Not Active

Question: What about the IC50 (Cytochrome P450 3A4 [17]) of the same compound?
Answer: 11000 nM

Question: And the Activity (Rattus norvegicus [18])?
Answer: 74%

Question: What about the concentration (Brain [19]) of the same compound?
Answer: 9.9 nM

Question: What about the EC50 [20] of the same compound?
Answer: 19 nM

Question: And the bioavailability [21]?
Answer: 11%
